Assay outcomes deposited in PubChem by several laboratories.
Rin1-Abl PPI inh = human Rin1-Abl interaction inhibition. P00519+Q13671. TR-FRET Rin1/Abl binding, biochemical. inhibition, % at 7.35 µM. 360,000 compounds, 0.4% hits. AID 588664; in the data active = inhibition above about 5%, passing the limit was not always enough
GRK2 inh = human GRK2 inhibition via aptamer displacement; P25098; bead flow cytometry, FAM-aptamer displacement from GRK2; inhibition of aptamer binding, % at 10 µM; 330,000 compounds, 0.59% hits;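 active = inhibition of aptamer binding above 40%, roughly 3 SD of noise, on plates passing a quality check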;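 also: median bead fluorescence of bound FAM aptamer so fluorescent compounds give negative values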
Target sequence (P25098 whole entry, looked up): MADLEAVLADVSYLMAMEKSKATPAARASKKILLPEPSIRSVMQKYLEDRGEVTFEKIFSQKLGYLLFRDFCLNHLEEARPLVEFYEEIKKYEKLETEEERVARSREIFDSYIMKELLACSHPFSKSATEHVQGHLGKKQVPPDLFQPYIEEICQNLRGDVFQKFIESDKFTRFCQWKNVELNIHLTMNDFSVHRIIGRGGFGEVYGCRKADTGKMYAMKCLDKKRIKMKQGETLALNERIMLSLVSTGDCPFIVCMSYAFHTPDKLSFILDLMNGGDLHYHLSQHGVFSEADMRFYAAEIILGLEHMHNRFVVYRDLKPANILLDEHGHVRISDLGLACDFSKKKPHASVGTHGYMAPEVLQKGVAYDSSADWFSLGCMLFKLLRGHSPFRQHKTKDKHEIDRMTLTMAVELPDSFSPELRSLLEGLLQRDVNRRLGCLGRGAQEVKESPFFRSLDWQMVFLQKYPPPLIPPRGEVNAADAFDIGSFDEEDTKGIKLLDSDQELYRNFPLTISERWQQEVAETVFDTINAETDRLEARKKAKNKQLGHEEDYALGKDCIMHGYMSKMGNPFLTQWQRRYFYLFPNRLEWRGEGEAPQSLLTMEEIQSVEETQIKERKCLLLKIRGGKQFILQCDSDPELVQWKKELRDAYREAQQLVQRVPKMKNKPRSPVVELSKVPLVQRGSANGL
SR-BI DiI-HDL act = enhances SR-BI lipid uptake from DiI-HDL. CHO ldlA[mSR-BI] cells, DiI-HDL uptake fluorescence, 3 h; 100 = double the neutral-control signal. activation, % at 12.5 µM. 320,000 compounds, 0.096% hits. AID 504775;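 active = mean replicate activation of at least 60% and every replicate at or above 60%; inconclusive = mean or all-replicate condition met, but not both; inactive = mean below 60% and not all replicates reaching 60%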
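System: LDL receptor-deficient CHO ldlA cells overexpressing murine SR-BI | Timing: 3 h uptake period with compound, 37 °C | Medium: HEPES-buffered (25 mM, pH 7.4) F12 plus 0.5% BSA | Dosing: Single-point compound dose | Signal: Bottom-read fluorescence, 550/595 nm | Read-out: Retained DiI signal reflecting DiI-HDL uptake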
SR-BI DiI inh = mouse SR-BI HDL lipid transfer inhibition; inhibition, % at 12.5 µM; Q61009; ldlA[mSR-BI] CHO cells, DiI-HDL uptake fluorescence, 3 h; 320,000 compounds, 0.96% hits;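 active = mean replicate inhibition of at least 70% and a set share of replicates each scoring 70 or more; inconclusive = meets just one of the two criteria; inactive = fails both criteria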
Each line names hits and unclear results; the compound was inactive in the other large screens. Most compounds without a hit are left out; they make up all but 1.9% or so of the library.

CCCc1nc2ccc(C)cn2c1Cc1ccccc1C(F)(F)F	none (no result: GRK2 inh, SR-BI DiI-HDL act, SR-BI DiI inh)
O=C(Cc1ccc(Cl)cc1)N1CCc2ccccc2C1	SR-BI DiI-HDL act 449
COC(=O)c1[nH]c2ccc(C)cc2c1NC(=O)Nc1ccccc1OC	SR-BI DiI inh 79.6
O=C1C=CC(=O)c2c(O)c(CO)c(CO)c(O)c21	Rin1-Abl PPI inh 20 (no result: GRK2 inh)
O=C(COC(=O)c1cc([N+](=O)[O-])ccc1N1CCOCC1)Nc1ccccc1OC(F)F	SR-BI DiI inh 74
COc1cc(NC(=O)c2ccco2)c(OC)cc1NC(=O)Nc1ccccc1Cl	SR-BI DiI inh 94.5
Cn1c(=O)c2c(nc(SCC(=O)NCc3ccc4c(c3)OCO4)n2Cc2ccc(F)cc2)n(C)c1=O	none
C#CCOCCOCCOCCNc1nc(N2CCN(C(=O)CCCCCCCCCCNC(=O)[C@@H](CCC(=O)O)n3cc(CCCCCN)nn3)CC2)nc(N2CCN(C(=O)CCCCCCCCCCNC(=O)[C@H](CO)n3cc(CCCSC)nn3)CC2)n1	none
Cc1csc(=O)n1CCC(=O)OCC(=O)NCc1ccccc1	none (no result: GRK2 inh, SR-BI DiI-HDL act, SR-BI DiI inh)
Cc1ccc(S(=O)(=O)N2CCC(C(=O)Nc3ccc(S(=O)(=O)N4CCCC4)cc3)CC2)cc1C	none
Nc1ccc2c(c1)C(=O)CCC2	none (no result: GRK2 inh, SR-BI DiI-HDL act, SR-BI DiI inh)
COc1ccc(OC)c(NC(=O)/C=C/c2ccccc2[N+](=O)[O-])c1	SR-BI DiI inh 86
CC(=O)Nc1sc(/C(C#N)=C\c2cccc(Cl)c2)nc1-c1ccc(C)cc1	SR-BI DiI inh 82
O=C(Nc1ccc(Cl)cc1)N[C@@H]1c2c(ccc3ccccc23)OC[C@@H]1CO	SR-BI DiI inh 82
COc1ccc(CN2CCC2(C)C(=O)NCc2ccc3c(c2)OCO3)c2ccccc12 (centres undefined)	none (no result: GRK2 inh, SR-BI DiI-HDL act, SR-BI DiI inh)
COc1cc(SC)ccc1C(=O)Nc1c(C)cccc1C	none
COc1ccc(Nc2sc(C(=O)c3ccc(Cl)cc3)c(N)c2C(=O)Nc2ccccc2OC)cc1	SR-BI DiI inh 92.7
COc1cc(NC(=O)c2ccccc2[N+](=O)[O-])ccc1NC(=O)c1cc2ccccc2o1	SR-BI DiI inh 77
CCOC(=O)CCCCC(=O)c1[nH]c(=O)[nH]c1C[n+]1ccccc1	none (no result: Rin1-Abl PPI inh, SR-BI DiI-HDL act, SR-BI DiI inh)
COc1cc(OC)c(NC2=CC(=O)C(=O)c3ccccc32)cc1Cl	SR-BI DiI inh 102
C=C(CN(C)C)C(=O)c1cc(C)ccc1C	SR-BI DiI inh 81.3 (no result: GRK2 inh)
CCOC(=O)Nc1nc(-c2ccccc2)c(C(=O)c2ccc(Cl)cc2)s1	SR-BI DiI inh 83
CSc1ccc(CCNC(=O)CN2C(=O)c3cccnc3Oc3ccc(C)cc32)cc1	none
COC(=O)c1ccc(NC(=O)c2cccc(NC(=O)c3ccccc3)c2)cc1	SR-BI DiI inh 73.2
COc1ccccc1C(=O)NCCNc1nc2cc(C)cc(C)c2cc1C#N	SR-BI DiI inh 110
COC(=O)c1[nH]c2ccc(C)cc2c1NC(=O)CN1CCc2cc(OC)c(OC)cc2C1	none
COc1ccccc1-n1c(SCC(=O)NCc2ccc3c(c2)OCO3)nc2cc([N+](=O)[O-])ccc21	none
Cc1c(C(=O)c2ccc(N(C)C)cc2)c2ccccn2c1CCC#N	SR-BI DiI inh 73
C#CCOCCOCCOCCNc1nc(N2CCOCC2)nc(N2CCN(C(=O)CCCCCCCCCCNC(=O)[C@H]([C@@H](C)CC)n3cc(CCCCN=C(N)N)nn3)CC2)n1	SR-BI DiI inh inconclusive
Cc1cc(C(=O)COC(=O)C2=NNC(=O)CC2)c(C)n1-c1ccc(OC(F)F)cc1	none
CCC(C)C(=O)N1c2ccccc2C(=C2SC(C(=O)OC)=C(C(=O)OC)S2)C(=S)C1(C)C (centres undefined)	SR-BI DiI inh 89
COc1ccc(S(=O)(=O)N2CCN(Cc3cccc(Cl)c3)CC2)cc1	none
CC(=O)c1ccc(NC(=O)COC(=O)CCC(=O)c2cccs2)cc1	SR-BI DiI-HDL act 270
CCn1c2ccccc2c2cc(NC(=O)c3ccco3)ccc21	SR-BI DiI inh 81.7
COc1ccc(C=NN=C2c3ccccc3-c3ccccc32)cc1OC	SR-BI DiI inh 79 (no result: GRK2 inh)
O=c1[nH]cnc2c1C(c1ccc(Cl)cc1)c1c(nc[nH]c1=O)O2	Rin1-Abl PPI inh 7.7
CCC(=O)N=c1sc2cc([N+](=O)[O-])ccc2n1CCOC	none
CCC(=O)N1CCC1(C)C(=O)Nc1cc(-c2ccccc2)nn1C (centres undefined)	none (no result: GRK2 inh, SR-BI DiI-HDL act, SR-BI DiI inh)
COc1ccc(-c2cc(=O)oc3c(C)c(OC(C)C(=O)NCc4ccccn4)ccc23)cc1 (centres undefined)	SR-BI DiI inh 76.7
NS(=O)(=O)c1ccc(NC(=O)c2ccc3c(c2)CCN3S(=O)(=O)c2ccccc2)cc1	none
COCCN(Cc1ccc(C)cc1)C(=O)[C@H]1O[C@@H](n2ccc(=O)[nH]c2=O)[C@H](O)[C@@H]1O	none (no result: GRK2 inh, SR-BI DiI-HDL act, SR-BI DiI inh)
CCn1cc(C(=O)NCc2ccco2)c2cc(OC)c(OC)cc2c1=O	none
